ChEMBL document CHEMBL1123601, “Enantiomers of 1-ethyl-7-[3-[(ethylamino)methyl]-1-pyrrolidinyl]-6,8-difluoro-1,4- dihydro-4-oxo-3-quinoline-carboxylic acid: preparation and biological activity” (J Med Chem, 1987)
≈ marks a conversion by molar mass, not a printed value.

Assays:
Assay type in all cases: functional
Escherichia coli [1] = experiment: Minimum inhibitory concentration (MIC) of compound was measured on Escherichia coli H560 (gram negative organism)
Outline: (§1)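 MICs (µg/mL) by standard microdilution (microtitration), with the enantiomers tested side by side with racemate across the organism panel. Aqueous stocks made up in 0.1 N NaOH or KOH. Performed in duplicate or triplicate; error of one serial dilution.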

Escherichia coli [2] = experiment: Dose required to protect 50% of mice from lethal infection was measured on Escherichia coli vogel (subcutaneously); conditions: sc, read-out: PD50
Outline: (§2)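 Female CD-1 mice (18-22 g) were challenged intraperitoneally with about 100 median lethal doses of E. coli in 5% hog gastric mucin. Single doses were given at challenge in a twofold rising series, subcutaneously as an aqueous solution or orally by gavage in 5% gum acacia. Groups of 8 mice per dose were used. PD50 was estimated from survival by log probit, with experiments run in duplicate.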

Streptococcus pyogenes [3] = experiment: Dose required to protect 50% of mice from lethal infection was measured on Streptococcus pyogenes C203 (p.o. administration); conditions: po, read-out: PD50
Outline: (§3)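 The lethal systemic infection in female CD-1 mice (18-22 g) was an intraperitoneal challenge of about 100 median lethal doses. Compound was given once at challenge in twofold rising doses, subcutaneously as an aqueous solution or orally by gavage in 5% gum acacia. PD50 was estimated by log probit from survival of groups of 8 mice, with experiments run in duplicate.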

Klebsiella pneumoniae = experiment: Minimum inhibitory concentration (MIC) of compound was measured on Klebsiella pneumoniae MGH-2(gram negative organism); outline: as §1
Staphylococcus aureus [4] = experiment: Minimum inhibitory concentration (MIC) of compound was measured on Staphylococcus aureus UC-76(gram positive organism); outline: as §1
Pseudomonas aeruginosa = experiment: Minimum inhibitory concentration (MIC) of compound was measured on Pseudomonas aeruginosa UI-18(gram negative organism); outline: as §1
Staphylococcus aureus [5] = experiment: Minimum inhibitory concentration (MIC) of compound was measured on Staphylococcus aureus H228 (gram positive organism); outline: as §1
Streptococcus pyogenes [6] = experiment: Dose required to protect 50% of mice from lethal infection was measured on Streptococcus pyogenes C203 (s.c.); conditions: sc, read-out: PD50; outline: as §3
Escherichia coli [7] = experiment: Dose required to protect 50% of mice from lethal infection was measured on Escherichia coli vogel(peroral administration); conditions: po, read-out: PD50; outline: as §2
Enterobacter cloacae = experiment: Minimum inhibitory concentration (MIC) of compound was measured on Enterobacter cloacae HA 2646(gram negative organism); outline: as §1
Streptococcus pneumoniae [8] = experiment: Dose required to protect 50% of mice from lethal infection was measured on Streptococcus pneumoniae SV-1 (subcutaneously); conditions: sc, read-out: PD50
Outline: (§4)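 Female CD-1 mice (18-22 g) received an intraperitoneal challenge of about 100 median lethal doses of S. pneumoniae in tryptic soy broth. A single dose was given at challenge in a twofold rising series, subcutaneously in aqueous solution or by oral gavage in 5% gum acacia. Survival of 8 mice per dose gave PD50 by log probit, with experiments run in duplicate.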

Streptococcus pneumoniae [9] = experiment: Dose required to protect 50% of mice from lethal infection was measured on Streptococcus pneumoniae SV-1(peroral administration); conditions: po, read-out: PD50; outline: as §4
Escherichia coli [10] = experiment: Concentration of compound needed to produce linear DNA at an intensity relative to oxolinic acid at 10 ug/mL was measured on Escherichia coli for gyrase-drug induced cleavage,.
Outline: (§5)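 DNA gyrase from E. coli H560 cells. Endpoint is the minimum drug concentration (µg/mL) that converts closed circular DNA to linear DNA, through denaturation of the drug–gyrase–DNA complex, at an intensity relative to oxolinic acid at 10 µg/mL. Linear DNA is resolved by gel electrophoresis and stained with ethidium bromide. Runs in duplicate or triplicate; error of one serial dilution.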

Streptococcus pyogenes [11] = experiment: Minimum inhibitory concentration (MIC) of compound was measured on Streptococcus pyogenes C203 (gram positive organism); outline: as §1
Enterococcus faecalis = experiment: Minimum inhibitory concentration (MIC) of compound was measured on Streptococcus faecalis MGH-2(gram positive organism); outline: as §1
Escherichia coli [12] = experiment: Minimum concentration of compound needed to produce linear DNA at an intensity relative to oxolinic acid at 10 ug/mL was measured on Escherichia coli for gyrase-drug induced cleavage.; outline: as §5
Providencia rettgeri = experiment: Minimum inhibitory concentration (MIC) of compound was measured on Providencia rettgeri H1771 (gram negative organism); outline: as §1
Escherichia coli [13] = experiment: Minimum inhibitory concentration (MIC) of compound was measured on Escherichia coli Vogel(gram negative organism); outline: as §1
Streptococcus pneumoniae [14] = experiment: Minimum inhibitory concentration (MIC) of compound was measured on Streptococcus pneumoniae SV-1(gram positive organism); outline: as §1

SMILES: CCn1cc(C(=O)O)c(=O)c2cc(F)c(N3CCNCC3)cc21 [NORFLOXACIN]
- MIC (Escherichia coli [1]): 0.1 µg/mL (≈ 0.313 µM)
- ED50 (Escherichia coli [2]): 0.7 mg/kg
- ED50 (Streptococcus pyogenes [3]): > 100 mg/kg
- MIC (Klebsiella pneumoniae): 0.05 µg/mL (≈ 0.157 µM)
- MIC (Staphylococcus aureus [4]): 0.05 µg/mL (≈ 0.157 µM)
- MIC (Pseudomonas aeruginosa): 0.2 µg/mL (≈ 0.626 µM)
- MIC (Staphylococcus aureus [5]): 0.8 µg/mL (≈ 2.51 µM)
- ED50 (Streptococcus pyogenes [6]): 45 mg/kg
- ED50 (Escherichia coli [7]): 1 mg/kg
- MIC (Enterobacter cloacae): 0.1 µg/mL (≈ 0.313 µM)
- ED50 (Streptococcus pneumoniae [8]): > 100 mg/kg
- ED50 (Streptococcus pneumoniae [9]): 150 mg/kg
- IC50 (Escherichia coli [10]): 5.5 µg/mL (≈ 17.2 µM)
- MIC (Streptococcus pyogenes [11]): 0.8 µg/mL (≈ 2.51 µM)
- MIC (Enterococcus faecalis): 1.6 µg/mL (≈ 5.01 µM)
- Concentration (Escherichia coli [12]): 1 µg/mL
- MIC (Providencia rettgeri): 0.025 µg/mL (≈ 0.0783 µM)
- MIC (Escherichia coli [13]): 0.025 µg/mL (≈ 0.0783 µM)
- MIC (Streptococcus pneumoniae [14]): 1.6 µg/mL (≈ 5.01 µM)
